# Source: ChEMBL document CHEMBL4689842, “EUbOPEN Chemogenomics Library wave 1” (2021)
# System: Fibroblast
# Experiment: Multiplex assay against human fibroblast
# Format: toxicity, cell-based
# Method in brief: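 Live cells were stained at seeding with Hoechst33342, BioTracker Green Microtubule Cytoskeleton Dye, MitoTracker Red and Annexin V Alexa Fluor 680, then imaged on a CQ1 microscope at 37°C and 5% CO2 after compound addition. CellPathfinder machine-learning gating split cells into Hoechst high-intensity objects or normal cells. Normal cells were split into healthy, pyknosed or fragmented nuclei, and pyknosed cells into mitotic or apoptotic. Tubulin, mitochondrial-mass and membrane-permeability phenotypes are per cents of healthy-nucleus cells.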
# [1] = 12 h, 1 µM, compound concentration 1 uM, replicate 1
# [2] = 12 h, 1 µM, compound concentration 1 uM, replicate 2
# [3] = 12 h, 10 µM, compound concentration 10 uM, replicate 1
# [4] = 12 h, 10 µM, compound concentration 10 uM, replicate 2
# [5] = 24 h, 1 µM, compound concentration 1 uM, replicate 1
# [6] = 24 h, 1 µM, compound concentration 1 uM, replicate 2
# [7] = 24 h, 10 µM, compound concentration 10 uM, replicate 1
# [8] = 24 h, 10 µM, compound concentration 10 uM, replicate 2
# [9] = 48 h, 1 µM, compound concentration 1 uM, replicate 1
# [10] = 48 h, 1 µM, compound concentration 1 uM, replicate 2
# [11] = 48 h, 10 µM, compound concentration 10 uM, replicate 1
# [12] = 48 h, 10 µM, compound concentration 10 uM, replicate 2
smiles,measurement,setting,value
O=C1N/C(=N/c2ccccc2F)S/C1=C\c1ccc(C(=O)O)cc1,Population Apoptotic (%),[1],68%
same,Population Fragmented Nuclei (%),[1],29%
same,Population Healthy Nuclei (%),[1],37%
same,Population Hoechst High Intensity Objects (%),[1],13%
same,Population Membrane Permeable-Phenotype (%),[1],27%
same,Population Mitochondria Different-Phenotype (%),[1],2%
same,Population Mitotic Cells (%),[1],31%
same,Population Normal (%),[1],86%
same,Population Pyknosed Nuclei (%),[1],32%
same,Population Tubulin-Different-Phenotype (%),[1],19%
same,Total Cell Count,[1],112
same,Population Apoptotic (%),[2],0%
same,Population Fragmented Nuclei (%),[2],3%
same,Population Healthy Nuclei (%),[2],92%
same,Population Hoechst High Intensity Objects (%),[2],8%
same,Population Membrane Permeable-Phenotype (%),[2],6%
same,Population Mitochondria Different-Phenotype (%),[2],16%
same,Population Mitotic Cells (%),[2],100%
same,Population Normal (%),[2],91%
same,Population Pyknosed Nuclei (%),[2],3%
same,Population Tubulin-Different-Phenotype (%),[2],24%
same,Total Cell Count,[2],66
same,Population Apoptotic (%),[3],67%
same,Population Fragmented Nuclei (%),[3],29%
same,Population Healthy Nuclei (%),[3],51%
same,Population Hoechst High Intensity Objects (%),[3],60%
same,Population Membrane Permeable-Phenotype (%),[3],36%
same,Population Mitochondria Different-Phenotype (%),[3],6%
same,Population Mitotic Cells (%),[3],32%
same,Population Normal (%),[3],39%
same,Population Pyknosed Nuclei (%),[3],19%
same,Population Tubulin-Different-Phenotype (%),[3],51%
same,Total Cell Count,[3],406
same,Population Apoptotic (%),[4],44%
same,Population Fragmented Nuclei (%),[4],4%
same,Population Healthy Nuclei (%),[4],81%
same,Population Hoechst High Intensity Objects (%),[4],8%
same,Population Membrane Permeable-Phenotype (%),[4],1%
same,Population Mitochondria Different-Phenotype (%),[4],9%
same,Population Mitotic Cells (%),[4],55%
same,Population Normal (%),[4],91%
same,Population Pyknosed Nuclei (%),[4],14%
same,Population Tubulin-Different-Phenotype (%),[4],9%
same,Total Cell Count,[4],59
same,Population Apoptotic (%),[5],55%
same,Population Fragmented Nuclei (%),[5],26%
same,Population Healthy Nuclei (%),[5],47%
same,Population Hoechst High Intensity Objects (%),[5],14%
same,Population Membrane Permeable-Phenotype (%),[5],36%
same,Population Mitochondria Different-Phenotype (%),[5],5%
same,Population Mitotic Cells (%),[5],45%
same,Population Normal (%),[5],85%
same,Population Pyknosed Nuclei (%),[5],26%
same,Population Tubulin-Different-Phenotype (%),[5],41%
same,Total Cell Count,[5],89
same,Population Apoptotic (%),[6],0%
same,Population Fragmented Nuclei (%),[6],7%
same,Population Healthy Nuclei (%),[6],85%
same,Population Hoechst High Intensity Objects (%),[6],5%
same,Population Membrane Permeable-Phenotype (%),[6],5%
same,Population Mitochondria Different-Phenotype (%),[6],10%
same,Population Mitotic Cells (%),[6],100%
same,Population Normal (%),[6],94%
same,Population Pyknosed Nuclei (%),[6],7%
same,Population Tubulin-Different-Phenotype (%),[6],23%
same,Total Cell Count,[6],69
same,Population Apoptotic (%),[7],65%
same,Population Fragmented Nuclei (%),[7],18%
same,Population Healthy Nuclei (%),[7],63%
same,Population Hoechst High Intensity Objects (%),[7],20%
same,Population Membrane Permeable-Phenotype (%),[7],29%
same,Population Mitochondria Different-Phenotype (%),[7],5%
same,Population Mitotic Cells (%),[7],34%
same,Population Normal (%),[7],79%
same,Population Pyknosed Nuclei (%),[7],18%
same,Population Tubulin-Different-Phenotype (%),[7],33%
same,Total Cell Count,[7],181
same,Population Apoptotic (%),[8],60%
same,Population Fragmented Nuclei (%),[8],5%
same,Population Healthy Nuclei (%),[8],88%
same,Population Hoechst High Intensity Objects (%),[8],5%
same,Population Membrane Permeable-Phenotype (%),[8],2%
same,Population Mitochondria Different-Phenotype (%),[8],6%
same,Population Mitotic Cells (%),[8],40%
same,Population Normal (%),[8],94%
same,Population Pyknosed Nuclei (%),[8],5%
same,Population Tubulin-Different-Phenotype (%),[8],16%
same,Total Cell Count,[8],73
same,Population Apoptotic (%),[9],52%
same,Population Fragmented Nuclei (%),[9],35%
same,Population Healthy Nuclei (%),[9],46%
same,Population Hoechst High Intensity Objects (%),[9],19%
same,Population Membrane Permeable-Phenotype (%),[9],20%
same,Population Mitochondria Different-Phenotype (%),[9],0%
same,Population Mitotic Cells (%),[9],47%
same,Population Normal (%),[9],80%
same,Population Pyknosed Nuclei (%),[9],17%
same,Population Tubulin-Different-Phenotype (%),[9],20%
same,Total Cell Count,[9],118
same,Population Apoptotic (%),[10],50%
same,Population Fragmented Nuclei (%),[10],26%
same,Population Healthy Nuclei (%),[10],71%
same,Population Hoechst High Intensity Objects (%),[10],30%
same,Population Membrane Permeable-Phenotype (%),[10],18%
same,Population Mitochondria Different-Phenotype (%),[10],3%
same,Population Mitotic Cells (%),[10],50%
same,Population Normal (%),[10],69%
same,Population Pyknosed Nuclei (%),[10],1%
same,Population Tubulin-Different-Phenotype (%),[10],33%
same,Total Cell Count,[10],161
same,Population Apoptotic (%),[11],53%
same,Population Fragmented Nuclei (%),[11],43%
same,Population Healthy Nuclei (%),[11],47%
same,Population Hoechst High Intensity Objects (%),[11],56%
same,Population Membrane Permeable-Phenotype (%),[11],29%
same,Population Mitochondria Different-Phenotype (%),[11],2%
same,Population Mitotic Cells (%),[11],46%
same,Population Normal (%),[11],43%
same,Population Pyknosed Nuclei (%),[11],9%
same,Population Tubulin-Different-Phenotype (%),[11],36%
same,Total Cell Count,[11],370
same,Population Apoptotic (%),[12],40%
same,Population Fragmented Nuclei (%),[12],23%
same,Population Healthy Nuclei (%),[12],69%
same,Population Hoechst High Intensity Objects (%),[12],15%
same,Population Membrane Permeable-Phenotype (%),[12],16%
same,Population Mitochondria Different-Phenotype (%),[12],0%
same,Population Mitotic Cells (%),[12],60%
same,Population Normal (%),[12],84%
same,Population Pyknosed Nuclei (%),[12],6%
same,Population Tubulin-Different-Phenotype (%),[12],18%
same,Total Cell Count,[12],90
O=C(Nc1ccc(Cl)cc1)Nc1cccc(-c2cccc(N3CCCC3)n2)c1,Population Apoptotic (%),[1],45%
same,Population Fragmented Nuclei (%),[1],32%
same,Population Healthy Nuclei (%),[1],41%
same,Population Hoechst High Intensity Objects (%),[1],18%
same,Population Membrane Permeable-Phenotype (%),[1],43%
same,Population Mitochondria Different-Phenotype (%),[1],5%
same,Population Mitotic Cells (%),[1],54%
same,Population Normal (%),[1],81%
same,Population Pyknosed Nuclei (%),[1],26%
same,Population Tubulin-Different-Phenotype (%),[1],35%
same,Total Cell Count,[1],110
same,Population Apoptotic (%),[2],25%
same,Population Fragmented Nuclei (%),[2],17%
same,Population Healthy Nuclei (%),[2],76%
same,Population Hoechst High Intensity Objects (%),[2],7%
same,Population Membrane Permeable-Phenotype (%),[2],10%
same,Population Mitochondria Different-Phenotype (%),[2],8%
same,Population Mitotic Cells (%),[2],75%
same,Population Normal (%),[2],92%
same,Population Pyknosed Nuclei (%),[2],6%
same,Population Tubulin-Different-Phenotype (%),[2],12%
same,Total Cell Count,[2],83
same,Population Apoptotic (%),[3],66%
same,Population Fragmented Nuclei (%),[3],21%
same,Population Healthy Nuclei (%),[3],23%
same,Population Hoechst High Intensity Objects (%),[3],35%
same,Population Membrane Permeable-Phenotype (%),[3],40%
same,Population Mitochondria Different-Phenotype (%),[3],0%
same,Population Mitotic Cells (%),[3],34%
same,Population Normal (%),[3],64%
same,Population Pyknosed Nuclei (%),[3],54%
same,Population Tubulin-Different-Phenotype (%),[3],54%
same,Total Cell Count,[3],142
same,Population Apoptotic (%),[4],72%
same,Population Fragmented Nuclei (%),[4],3%
same,Population Healthy Nuclei (%),[4],78%
same,Population Hoechst High Intensity Objects (%),[4],7%
same,Population Membrane Permeable-Phenotype (%),[4],69%
same,Population Mitochondria Different-Phenotype (%),[4],7%
same,Population Mitotic Cells (%),[4],27%
same,Population Normal (%),[4],92%
same,Population Pyknosed Nuclei (%),[4],17%
same,Population Tubulin-Different-Phenotype (%),[4],74%
same,Total Cell Count,[4],69
same,Population Apoptotic (%),[5],50%
same,Population Fragmented Nuclei (%),[5],31%
same,Population Healthy Nuclei (%),[5],52%
same,Population Hoechst High Intensity Objects (%),[5],13%
same,Population Membrane Permeable-Phenotype (%),[5],23%
same,Population Mitochondria Different-Phenotype (%),[5],0%
same,Population Mitotic Cells (%),[5],50%
same,Population Normal (%),[5],86%
same,Population Pyknosed Nuclei (%),[5],15%
same,Population Tubulin-Different-Phenotype (%),[5],42%
same,Total Cell Count,[5],103
same,Population Apoptotic (%),[6],20%
same,Population Fragmented Nuclei (%),[6],18%
same,Population Healthy Nuclei (%),[6],75%
same,Population Hoechst High Intensity Objects (%),[6],6%
same,Population Membrane Permeable-Phenotype (%),[6],7%
same,Population Mitochondria Different-Phenotype (%),[6],3%
same,Population Mitotic Cells (%),[6],80%
same,Population Normal (%),[6],93%
same,Population Pyknosed Nuclei (%),[6],6%
same,Population Tubulin-Different-Phenotype (%),[6],12%
same,Total Cell Count,[6],94
same,Population Apoptotic (%),[7],91%
same,Population Fragmented Nuclei (%),[7],17%
same,Population Healthy Nuclei (%),[7],24%
same,Population Hoechst High Intensity Objects (%),[7],31%
same,Population Membrane Permeable-Phenotype (%),[7],45%
same,Population Mitochondria Different-Phenotype (%),[7],33%
same,Population Mitotic Cells (%),[7],8%
same,Population Normal (%),[7],68%
same,Population Pyknosed Nuclei (%),[7],58%
same,Population Tubulin-Different-Phenotype (%),[7],50%
same,Total Cell Count,[7],145
same,Population Apoptotic (%),[8],72%
same,Population Fragmented Nuclei (%),[8],13%
same,Population Healthy Nuclei (%),[8],54%
same,Population Hoechst High Intensity Objects (%),[8],25%
same,Population Membrane Permeable-Phenotype (%),[8],46%
same,Population Mitochondria Different-Phenotype (%),[8],15%
same,Population Mitotic Cells (%),[8],27%
same,Population Normal (%),[8],74%
same,Population Pyknosed Nuclei (%),[8],31%
same,Population Tubulin-Different-Phenotype (%),[8],46%
same,Total Cell Count,[8],81
same,Population Apoptotic (%),[9],55%
same,Population Fragmented Nuclei (%),[9],40%
same,Population Healthy Nuclei (%),[9],51%
same,Population Hoechst High Intensity Objects (%),[9],14%
same,Population Membrane Permeable-Phenotype (%),[9],33%
same,Population Mitochondria Different-Phenotype (%),[9],1%
same,Population Mitotic Cells (%),[9],44%
same,Population Normal (%),[9],85%
same,Population Pyknosed Nuclei (%),[9],7%
same,Population Tubulin-Different-Phenotype (%),[9],28%
same,Total Cell Count,[9],135
same,Population Apoptotic (%),[10],0%
same,Population Fragmented Nuclei (%),[10],28%
same,Population Healthy Nuclei (%),[10],70%
same,Population Hoechst High Intensity Objects (%),[10],12%
same,Population Membrane Permeable-Phenotype (%),[10],22%
same,Population Mitotic Cells (%),[10],100%
same,Population Normal (%),[10],87%
same,Population Pyknosed Nuclei (%),[10],1%
same,Population Tubulin-Different-Phenotype (%),[10],34%
same,Total Cell Count,[10],107
same,Population Apoptotic (%),[11],94%
same,Population Fragmented Nuclei (%),[11],19%
same,Population Healthy Nuclei (%),[11],17%
same,Population Hoechst High Intensity Objects (%),[11],45%
same,Population Membrane Permeable-Phenotype (%),[11],35%
same,Population Mitochondria Different-Phenotype (%),[11],28%
same,Population Mitotic Cells (%),[11],5%
same,Population Normal (%),[11],54%
same,Population Pyknosed Nuclei (%),[11],63%
same,Population Tubulin-Different-Phenotype (%),[11],50%
same,Total Cell Count,[11],151
same,Population Apoptotic (%),[12],95%
same,Population Fragmented Nuclei (%),[12],16%
same,Population Healthy Nuclei (%),[12],9%
same,Population Hoechst High Intensity Objects (%),[12],63%
same,Population Membrane Permeable-Phenotype (%),[12],27%
same,Population Mitochondria Different-Phenotype (%),[12],18%
same,Population Mitotic Cells (%),[12],4%
same,Population Normal (%),[12],36%
same,Population Pyknosed Nuclei (%),[12],73%
same,Population Tubulin-Different-Phenotype (%),[12],36%
same,Total Cell Count,[12],325
